Legend:
[1] = molecular target: T1, 1-deoxy-D-xylulose 5-phosphate reductoisomerase (Escherichia coli K-12, UniProt P45568); test: Inhibition of recombinant Escherichia coli DXR
T1 sequence (P45568 whole entry): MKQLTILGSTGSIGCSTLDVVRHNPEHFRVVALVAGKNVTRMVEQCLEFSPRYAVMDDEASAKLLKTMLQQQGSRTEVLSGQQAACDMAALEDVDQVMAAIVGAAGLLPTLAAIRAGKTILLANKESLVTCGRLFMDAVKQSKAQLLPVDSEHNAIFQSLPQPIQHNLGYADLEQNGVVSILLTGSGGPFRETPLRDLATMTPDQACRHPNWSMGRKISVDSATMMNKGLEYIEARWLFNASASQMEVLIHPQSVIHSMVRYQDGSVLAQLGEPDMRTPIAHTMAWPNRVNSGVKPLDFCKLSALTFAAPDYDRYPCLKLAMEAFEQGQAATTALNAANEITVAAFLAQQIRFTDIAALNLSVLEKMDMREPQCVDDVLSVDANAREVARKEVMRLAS
Outline: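 Enzyme activity measured as conversion of DOXP to MEP, read out via the NADPH dependence of the reductoisomerase reaction.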

Plasmodium falciparum [2] = test: Inhibition of Plasmodium falciparum Dd2; type: functional, organism-based
Outline: (§1)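 Intraerythrocytic parasites cultured with the test agent in a semiautomated microdilution format. Growth was followed by incorporation of tritium-labelled hypoxanthine.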

Plasmodium falciparum [3] = test: Inhibition of Plasmodium falciparum 3D7; type: functional, organism-based; outline: as §1

Row | Structure (SMILES) | IC50 [1] | IC50 (Plasmodium falciparum [2]) | IC50 (Plasmodium falciparum [3])
1 | CC(=O)N(O)CC1CC1P(=O)(O)O (centres undefined) | 160 nM |  | 
2 | CC(=O)N(O)CCCP(=O)(O)O [FR-900098] | 58 nM | 280 nM | 240 nM
3 | O=CN(O)C[C@@H]1C[C@H]1P(=O)(O)O | 313 nM | 2000 nM | 2100 nM
4 | O=CN(O)CCCP(=O)(O)O [FOSMIDOMYCIN] |  | 480 nM | 400 nM
5 | CCC(=O)N(O)C[C@@H]1C[C@H]1P(=O)(O)O | > 3000 nM |  | 
6 | CC(=O)N(O)C[C@@H]1C[C@H]1P(=O)(O)O | 50 nM | 480 nM | 320 nM
7 | CC(=O)N(O)CC1CC1(c1ccccc1)P(=O)(O)O (centres undefined) | > 30000 nM |  | 

Reference: ChEMBL document CHEMBL1146121 (J Med Chem, 2006)
